Screening data deposited in PubChem BioAssay by several laboratories.
Sampled rows, rich in hits. Any-hit rate of the full collection: about 2%.
FXN GAA850 act: activators of GAA850 frataxin (FXN) promoter; HEK293 lucGAA850 FXN promoter luciferase reporter, 24 h; percent of 10 µM SAHA response; 360,000 tested, 0.56% active; AID 540364; activation, % at 6 µM;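 active = activation above the average of all compounds screened plus 3 SD, cutoff fixed separately per campaign, cut at about 7.5% in these data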;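 also: 0% = DMSO wells and 100% = 10 µM SAHA wells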
EBI2 antag: antagonists of human EBI2 receptor; P32249; EBI2 beta-arrestin recruitment, luminescence, 7a,25-OHC stimulated; inhibition, % at 5 µM; 360,000 tested, 0.81% active; in the data active = inhibition above about 38%;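 also: enzyme fragment complementation signal reports receptor beta-arrestin coupling in cells; 0% = agonist plus DMSO wells and 100% = wells without agonist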
APJ antagonist: antagonists of human APJ apelin receptor; AID 2521; CHO-K1 APJ beta-arrestin complementation, luminescence; P35414; inhibition, % at 20 µM; 330,000 tested, 0.32% active;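 active = inhibition above about 40% at 20 µM, limit read from the data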;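 also: cells challenged with 10 nM apelin-13 agonist together with compound; plate controls were apelin-13 plus DMSO wells for no effect and DMSO wells lacking apelin-13 for full effect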
Target sequence (P35414 whole entry, looked up): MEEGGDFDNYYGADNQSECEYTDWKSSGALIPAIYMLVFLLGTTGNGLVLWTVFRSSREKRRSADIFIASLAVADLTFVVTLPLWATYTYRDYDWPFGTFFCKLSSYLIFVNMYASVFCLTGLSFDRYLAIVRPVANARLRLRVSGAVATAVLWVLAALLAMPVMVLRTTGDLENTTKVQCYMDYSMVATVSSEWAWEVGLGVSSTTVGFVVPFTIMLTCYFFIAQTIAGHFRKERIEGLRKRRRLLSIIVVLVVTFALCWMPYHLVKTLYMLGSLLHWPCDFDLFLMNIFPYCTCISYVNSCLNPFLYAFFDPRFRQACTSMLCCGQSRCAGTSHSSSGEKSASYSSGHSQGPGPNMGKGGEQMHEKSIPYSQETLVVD
CCR6 antagonist: antagonists of human CCR6 receptor; CHO-K1 CCR6 PathHunter beta-arrestin, luminescence, CCL20-stimulated; inhibition, % at 20 µM; 340,000 tested, 0.49% active; AID 493098;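 active = compounds whose inhibition of the agonist-driven luminescence signal at 20 µM reaches about 50%, limit read from the data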;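 also: cells stimulated with CCL20 at 14 nM final; plate controls were DMSO with CCL20 for no effect and DMSO without agonist for full effect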
APJ ag: activates the human apelin receptor APJ. 330,000 tested, 0.11% active. CHO-K1 APJ PathHunter beta-arrestin, luminescence; 0% DMSO wells, 100% apelin. activation, % at 20 µM. P35414;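 active = activation more than six SD over the plate average, tested at 20 µM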;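 also: 0% = DMSO alone and 100% = apelin-13 at 10 nM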
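system = engineered CHO-K1 APJ arrestin reporter cells | input = 1000 cells per well | timing = overnight seeding, 90 min compound at 25 °C, 1 h detection | measured by = enzyme-fragment complementation luminescence | read-out = beta-arrestin recruitment to APJ as agonist activity, luminescent signal | control set = negative DMSO alone, positive Apelin-13 at 10 nM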
CXCR6 inh: CXCR6 (human) receptor inhibition; CHO-K1 PathHunter CXCR6 beta-arrestin, luminescence; O00574; 360,000 tested, 0.36% active; AID 602244; inhibition, % at 20 µM; in the data active = inhibition above about 34%, passing the limit was not always enough;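 also: antagonist mode with CXCL16 agonist at 10 nM final; 0% = 10 nM CXCL16 with DMSO and 100% = unstimulated wells without agonist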
GAA30 counter: activates GAA30 frataxin promoter, counter-screen for GAA850 activators. shares compounds with FXN GAA850 act. HEK293 lucGAA30 FXN promoter luciferase, 24 h; DMSO = 0%, 5 µM ipriflavone = 100%. activation, % at 6 µM. 1,900 tested, 66% active. AID 588350;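 active = mean activation above the mean of solvent-only control wells plus 3 SD, cut at about 22% in these data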;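 also: counterscreen of GAA850 promoter hits where activity marks nonselective or luminescence artifacts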
FXN GAA850 conf: GAA850 FXN promoter activation confirmation; shares compounds with FXN GAA850 act; HEK293 lucGAA850 FXN promoter luciferase reporter, 24 h; 100% = activation by SAHA; activation, % at 6 µM; 1,900 tested, 86% active; AID 588351;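 active = mean activation above a set limit taken from the primary screen, cut at about 8% in these data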;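 also: 0% = DMSO wells and 100% = 10 µM SAHA wells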
* = called active by the depositor; x = no result given.

SMILES | FXN GAA850 act | EBI2 antag | APJ antagonist | CCR6 antagonist | APJ ag | CXCR6 inh | GAA30 counter | FXN GAA850 conf
CCN(CC)C(=O)c1cc(-c2ccc(Br)cc2)on1 | 8.0* | 6.9 | -24.5 | 3.6 | -3.4 | -16.1 | 111.3* | 39.6*
OC[C@@H]1CN(Cc2ccco2)C[C@H](n2cnc3c(NC4CC4)ncnc32)O1 | 0.7 | 1.5 | x | x | x | -2.5 | x | x
CCOc1ccc(Nc2n[nH]c(=S)s2)cc1 | 9.8* | -4.7 | -32.1 | 9.1 | 2.0 | -12.3 | 116.1* | 31.8*
COc1cccc(-c2cccc3c2NC(=O)C3(C)Cc2cccc(F)c2)c1 (centres undefined) | -1.3 | 18.0 | x | x | x | 10.1 | x | x
O=C1CSC(c2ccc(F)c(F)c2)N1c1ccccc1F (centres undefined) | -0.9 | 3.6 | 6.9 | 9.0 | -3.5 | -5.1 | x | x
CCCCn1nnnc1C(c1cc2ccccc2o1)N1CCN(C(=O)OCC)CC1 (centres undefined) | x | 1.3 | x | x | x | -4.4 | x | x
COc1ccc(CCNC(=O)CSc2nc3scc(-c4ccccc4)c3c(=O)[nH]2)cc1 | -2.5 | 11.9 | 5.1 | 5.1 | -5.2 | -4.7 | x | x
C[C@@]12C(=O)N(c3cccc(F)c3)C(=O)N1[C@H](c1ccc(Cl)cc1)[C@@H]1C(=O)N(C3CCCCC3)C(=O)[C@@H]12 | 11.2* | 1.4 | -4.3 | -13.2 | 0.8 | -0.5 | 7.6 | 5.3
CC(C)C[C@@]12C(=O)N(c3cccc(F)c3)C(=O)N1[C@H](c1ccc(Cl)cc1)[C@@H]1C(=O)N(C3CCCCC3)C(=O)[C@@H]12 | 15.6* | -10.3 | 13.7 | -14.0 | -4.3 | -20.6 | 25.5* | 14.2*
Cc1ccc(-c2nc3c(Cl)cc(C(F)(F)F)cn3c2Cc2ccccc2)cc1 | x | 5.6 | x | x | x | 9.3 | x | x
N#C/C(=C\c1ccccc1[N+](=O)[O-])C(=O)NC1CCCCC1 | 2.2 | -34.8 | -43.4 | 5.6 | 4.7 | -11.6 | x | x
Cc1cccnc1C(NC(=O)C1CCN(CCOc2ccc(F)cc2)CC1)c1ccc(Cl)cc1 (centres undefined) | -1.2 | 36.8 | x | x | x | 9.4 | x | x
CCOC(=O)Nc1ccc2c(c1)C(=NNC(=S)NC)c1ccccc1-2 | 13.7* | 20.2 | x | x | x | 15.9 | 48.1* | 20.2*
COC(=O)c1cc2c(ccn2-c2ccc(F)cc2)n1Cc1ccc(C#N)cc1 | 0.4 | 41.3 | -10.7 | 13.6 | -2.7 | 12.4 | x | x
C[C@@H]1[C@H](c2ccccc2)Oc2ccc(Cl)cc2S(=O)(=O)N1CC1CCCN1C(=O)OC(C)(C)C (some centres undefined) | -1.3 | 26.5 | x | 5.9 | x | 0.8 | x | x
CCCCC1(Cc2cccc([N+](=O)[O-])c2)C(=O)N(c2ccccc2)N(c2ccccc2)C1=O | 8.2* | 11.0 | 31.0 | 10.5 | -1.9 | -2.6 | -0.8 | 7.2
CC1Cc2cccc3ccc(=O)n(c23)C1 (centres undefined) | -0.3 | -5.3 | x | 4.5 | x | -9.1 | x | x
CCOc1ccc(S(=O)(=O)NCCC(=O)NCCOc2ccccc2OC)cc1 | -0.4 | 1.2 | 6.1 | 6.8 | 0.6 | -2.0 | x | x
Cc1ccc(NC(=O)C(=O)NCc2ccccn2)cc1 | 8.3* | -3.9 | -3.3 | 14.2 | -1.4 | 0.3 | 90.1* | 38.0*
CCCCc1ccc(-c2ccc(Br)cc2)nc1 | 8.4* | 12.2 | 21.5 | 12.4 | -4.2 | -0.5 | 106.7* | 34.1*
COc1ccccc1C(=O)C1Nc2ccccc2-c2nnc(SC)nc2O1 (centres undefined) | 8.8* | -15.3 | -5.2 | -1.0 | 4.8 | -1.4 | 15.8 | 5.5
COc1ccc(-c2nnc3sc(C4CCCCC4)nn23)cc1OC | 8.8* | -3.3 | 22.0 | 13.7 | -2.6 | -4.7 | 10.5 | 10.6*
CCC(=O)Nc1cc2c3c(c1)CCC(=O)N3CCC2 | -1.1 | 1.5 | -11.8 | 3.7 | 3.9 | 6.5 | x | x
